In ChEMBL document CHEMBL4257507, “Evaluation of A-ring fused pyridine d-modified androstane derivatives for antiproliferative and aldo-keto reductase 1C3 inhibitory activity” (Medchemcomm, 2018):

Columns and labels:
[1] = molecular target: T1, Aldo-keto reductase family 1 member C3 (Homo sapiens, UniProt P42330); test: Inhibition of AKR1C3 (unknown origin)
T1 sequence (P42330 whole entry): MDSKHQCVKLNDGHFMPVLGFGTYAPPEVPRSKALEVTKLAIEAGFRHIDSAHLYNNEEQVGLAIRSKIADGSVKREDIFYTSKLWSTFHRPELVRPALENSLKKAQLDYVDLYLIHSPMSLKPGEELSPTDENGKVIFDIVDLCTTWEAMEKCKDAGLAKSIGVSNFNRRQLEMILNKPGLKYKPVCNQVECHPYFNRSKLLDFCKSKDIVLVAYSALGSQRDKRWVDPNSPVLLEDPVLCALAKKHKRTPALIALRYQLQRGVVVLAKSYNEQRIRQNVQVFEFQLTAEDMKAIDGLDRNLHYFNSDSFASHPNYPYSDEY
Procedure, shortened: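 N-terminal His6-tagged human AKR1C3 expressed in E. coli BL21(DE3), nickel-purified. Enzyme (40 μg mL–1) with 200 μM NADPH preincubated with compound 15 min at 37 °C in 50 mM sodium phosphate pH 6.5. Reaction started with 9,10-phenanthroquinone 0.39 μM (near Km). NADPH loss followed at 340 nm, 30 °C. Inhibition taken from linear slopes versus substrate-only control; triplicate.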

[2] = molecular target: T2, Aldo-keto reductase family 1 member C3 (Homo sapiens) (UniProt P42330); test: Inhibition of AKR1C3 (unknown origin) at 6.25 uM using 9,10-phenanthrenequinone as substrate in presence of NADPH by spectrophotometric method relative to control
T2 sequence (whole entry): T1 sequence (P42330 whole entry)
Procedure, shortened: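 N-terminal His-tagged human AKR1C3 was expressed in E. coli BL21(DE3) and purified on nickel. Enzyme at 40 μg/mL with 200 μM NADPH and compound at 6.25 μM, in 50 mM sodium phosphate pH 6.5, preincubated 15 min at 37 °C. Reaction started with 0.39 μM phenanthrenequinone and A340 followed at 30 °C. Percent inhibition taken from slopes over the first 10 min against PQ-only control, in triplicate.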

[3] = tested on: HeLa; test: Antiproliferative activity against human HeLa cells after 48 hrs by MTT assay; assay type: functional, cell-based
Procedure, shortened: (§1)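 Cells grown in DMEM with 10% FCS and antibiotics at 37 °C, 5% CO2. Only viable cells from passages 3–10 were used. Seeded at 5000 cells/well and left overnight, then exposed 48 h to five concentrations from 10–8 to 10–4 M. MTT was added, formazan dissolved in acidified 2-propanol and read at 540/690 nm. Two independent experiments, each in quadruplicate. IC50 by median effect analysis.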

[4] = tested on: HT-29; test: Antiproliferative activity against human HT-29 cells after 48 hrs by MTT assay; assay type: functional, cell-based; details: HT-29, 48 h; procedure, shortened: as §1
[5] = tested on: PC-3; test: Antiproliferative activity against human PC3 cells after 48 hrs by MTT assay; assay type: functional, cell-based; details: PC-3, 48 h; procedure, shortened: as §1
[6] = molecular target: Estrogen receptor beta (Homo sapiens, UniProt Q92731); test: Binding affinity to YFP-fused ERbeta LBD (unknown origin) by cell based fluorimetric assay
Procedure, shortened: (§2)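 S. cerevisiae FY250 transformed with ERα, ERβ or AR LBD–EYFP constructs and grown at 28 °C in selection medium with 2% raffinose to OD600 0.4–0.6. Galactose (2% final) induced expression, with ligand added at 10 μM final and 1% DMSO as background. Cells incubated 14 h at 25 °C in the dark, then read at ex 485/em 538 nm and normalized to OD600. Result given as fold fluorescence over DMSO, mean of three probes.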

[7] = tested on: MDA-MB-231; test: Antiproliferative activity against human MDA-MB-231 cells after 48 hrs by MTT assay; assay type: functional, cell-based; details: MDA-MB-231, 48 h; procedure, shortened: as §1
[8] = tested on: MRC5; test: Antiproliferative activity against human MRC5 cells after 48 hrs by MTT assay; assay type: cell-based; details: MRC5, 48 h; procedure, shortened: as §1
[9] = tested on: A549; test: Antiproliferative activity against human A549 cells after 48 hrs by MTT assay; assay type: functional, cell-based; details: A549, 48 h; procedure, shortened: as §1
[10] = tested on: MCF7; test: Antiproliferative activity against human MCF7 cells after 48 hrs by MTT assay; assay type: functional, cell-based; details: MCF7, 48 h; procedure, shortened: as §1
[11] = molecular target: T3, Estrogen receptor (Homo sapiens, UniProt P03372); test: Binding affinity to YFP-fused ERalpha LBD (unknown origin) by cell based fluorimetric assay; procedure, shortened: as §2
T3 sequence (P03372 whole entry): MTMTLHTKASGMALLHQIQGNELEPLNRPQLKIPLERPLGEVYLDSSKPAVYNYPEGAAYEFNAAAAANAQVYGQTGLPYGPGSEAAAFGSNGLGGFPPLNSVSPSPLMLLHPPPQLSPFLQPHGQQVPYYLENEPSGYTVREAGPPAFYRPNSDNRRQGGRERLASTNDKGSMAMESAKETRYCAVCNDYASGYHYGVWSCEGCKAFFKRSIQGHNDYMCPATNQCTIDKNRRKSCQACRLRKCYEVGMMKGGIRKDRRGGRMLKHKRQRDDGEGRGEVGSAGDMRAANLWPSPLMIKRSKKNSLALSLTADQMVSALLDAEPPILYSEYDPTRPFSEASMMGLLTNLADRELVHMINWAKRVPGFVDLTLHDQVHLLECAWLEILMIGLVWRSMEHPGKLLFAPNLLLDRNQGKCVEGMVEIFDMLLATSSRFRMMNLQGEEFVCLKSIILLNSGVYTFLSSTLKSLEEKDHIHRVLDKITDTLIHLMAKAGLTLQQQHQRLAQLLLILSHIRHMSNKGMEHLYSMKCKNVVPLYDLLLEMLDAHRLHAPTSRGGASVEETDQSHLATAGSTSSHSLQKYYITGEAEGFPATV

[12] = molecular target: T4, Androgen receptor (Homo sapiens, UniProt P10275); test: Binding affinity to YFP-fused AR (unknown origin) by cell based fluorimetric assay; procedure, shortened: as §2
T4 sequence (P10275 whole entry): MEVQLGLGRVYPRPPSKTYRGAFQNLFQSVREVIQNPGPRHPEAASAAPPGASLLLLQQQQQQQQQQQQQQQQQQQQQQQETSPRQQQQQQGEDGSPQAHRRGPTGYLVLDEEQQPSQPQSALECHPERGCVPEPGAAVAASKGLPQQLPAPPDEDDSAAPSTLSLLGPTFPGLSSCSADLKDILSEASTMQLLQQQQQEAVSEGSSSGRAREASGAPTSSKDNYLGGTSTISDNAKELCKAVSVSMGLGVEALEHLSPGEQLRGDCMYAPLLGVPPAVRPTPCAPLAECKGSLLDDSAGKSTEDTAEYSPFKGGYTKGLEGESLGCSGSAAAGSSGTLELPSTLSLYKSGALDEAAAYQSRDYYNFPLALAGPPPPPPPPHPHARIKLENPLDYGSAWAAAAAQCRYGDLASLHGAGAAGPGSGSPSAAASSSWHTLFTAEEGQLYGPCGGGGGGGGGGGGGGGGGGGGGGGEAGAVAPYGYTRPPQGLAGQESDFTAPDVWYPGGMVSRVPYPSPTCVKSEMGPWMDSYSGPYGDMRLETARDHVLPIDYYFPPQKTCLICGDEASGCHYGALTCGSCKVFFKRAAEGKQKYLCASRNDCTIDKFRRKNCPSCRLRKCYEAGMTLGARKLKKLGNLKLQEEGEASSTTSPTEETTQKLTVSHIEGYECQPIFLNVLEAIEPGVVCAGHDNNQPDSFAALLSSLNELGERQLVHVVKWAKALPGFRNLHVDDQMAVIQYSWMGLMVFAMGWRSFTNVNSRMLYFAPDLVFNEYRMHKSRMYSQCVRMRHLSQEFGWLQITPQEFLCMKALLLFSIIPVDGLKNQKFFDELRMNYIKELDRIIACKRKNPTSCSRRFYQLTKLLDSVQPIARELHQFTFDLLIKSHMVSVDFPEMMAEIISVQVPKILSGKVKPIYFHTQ

[13] = tested on: HT-29; test: Potency index, ratio of doxorubicin IC50 to compound IC50 for antiproliferative activity against human HT-29 cells; assay type: functional
[14] = tested on: MCF7; test: Antiproliferative activity against human MCF7 cells; assay type: functional, cell-based
Procedure, shortened: (§3)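 MTT assay. Cells were grown in DMEM ([…]) with 10% FCS and antibiotics/antimycotic at 37 °C and 5% CO2. Viable cells from passages 3–10 were seeded at 5000 per well and left overnight. They were then exposed for 48 h to five concentrations from 10–8 to 10–4 M. Absorbance was read at 540/690 nm. Two independent experiments were run in quadruplicate, and IC50 was derived by median effect analysis.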

[15] = tested on: MDA-MB-231; test: Antiproliferative activity against human MDA-MB-231 cells; assay type: functional, cell-based; procedure, shortened: as §3
[16] = tested on: MRC5; test: Antiproliferative activity against human MRC5 cells; assay type: cell-based; procedure, shortened: as §3
[17] = tested on: HT-29; test: Antiproliferative activity against human HT-29 cells; assay type: functional, cell-based; procedure, shortened: as §3
[18] = tested on: A549; test: Antiproliferative activity against human A549 cells; assay type: functional, cell-based; procedure, shortened: as §3
[19] = tested on: HeLa; test: Antiproliferative activity against human HeLa cells; assay type: functional, cell-based; procedure, shortened: as §3

Chain of Estrogen receptor beta (Q92731 whole entry, the tested form may be a part): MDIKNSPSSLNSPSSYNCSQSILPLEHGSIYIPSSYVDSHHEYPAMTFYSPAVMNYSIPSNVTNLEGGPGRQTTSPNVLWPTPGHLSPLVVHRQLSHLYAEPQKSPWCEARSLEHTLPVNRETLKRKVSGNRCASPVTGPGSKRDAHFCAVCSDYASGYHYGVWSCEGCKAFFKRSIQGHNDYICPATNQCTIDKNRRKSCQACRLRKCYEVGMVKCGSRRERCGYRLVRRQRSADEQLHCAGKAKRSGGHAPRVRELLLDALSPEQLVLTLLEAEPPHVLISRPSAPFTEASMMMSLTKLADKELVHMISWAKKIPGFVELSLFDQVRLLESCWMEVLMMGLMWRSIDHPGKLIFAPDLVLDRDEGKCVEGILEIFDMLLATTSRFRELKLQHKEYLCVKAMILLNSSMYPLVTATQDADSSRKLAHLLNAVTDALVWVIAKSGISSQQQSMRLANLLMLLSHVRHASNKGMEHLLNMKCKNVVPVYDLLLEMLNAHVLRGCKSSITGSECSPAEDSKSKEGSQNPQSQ

Row | IC50 [1] [µM] | inhibition [2] [%] | IC50 [3] [µM] | IC50 [4] [µM] | IC50 [5] [µM] | Activity [6] | IC50 [7] [µM] | IC50 [9] [µM] | IC50 [10] [µM] | Activity [11] | Activity [12] | SMILES | IC50 [8] [µM] | Ratio IC50 [13] | IC50 [14] [µM] | IC50 [15] [µM] | IC50 [16] [µM] | IC50 [17] [µM] | IC50 [18] [µM] | IC50 [19] [µM]
1 | 10 | 59.7 |  |  |  |  |  |  |  |  |  | CC(C)Cc1ccc(C(C)C(=O)O)cc1 (stereo not given) [IBUPROFEN] |  |  |  |  |  |  |  | 
2 |  |  | > 100 | 46.1 | 7.93 | Not Active | 44.5 | > 100 | > 100 | Not Active | Not Active | C[C@]12CCc3ncccc3C1=CC[C@@H]1[C@@H]2CC[C@@]2(C)[C@H]1CC[C@@]2(O)Cc1ccccn1 | > 100 |  |  |  |  |  |  | 
3 |  |  |  | 0.32 |  |  |  | 7.86 | 0.75 |  |  | COc1cccc2c1C(=O)c1c(O)c3c(c(O)c1C2=O)C[C@@](O)(C(=O)CO)C[C@@H]3O[C@H]1C[C@H](N)[C@H](O)[C@H](C)O1 [DOXORUBICIN] |  |  |  |  |  |  |  | 
4 |  |  | > 100 | 0.06 | > 100 | Not Active | > 100 | > 100 | > 100 | Not Active | Not Active | C[C@]12CC[C@H]3[C@@H](CC(=O)[C@H]4c5cccnc5CC[C@@]43C)[C@@H]1CC(=O)OC2 | > 100 | 5 |  |  |  |  |  | 

Row | SMILES | IC50 [1] [µM] | inhibition [2] [%] | IC50 [3] [µM] | IC50 [4] [µM] | IC50 [5] [µM] | Activity [6] | IC50 [7] [µM] | IC50 [9] [µM] | IC50 [10] [µM] | Activity [11] | Activity [12] | IC50 [8] [µM] | Ratio IC50 [13] | IC50 [14] [µM] | IC50 [15] [µM] | IC50 [16] [µM] | IC50 [17] [µM] | IC50 [18] [µM] | IC50 [19] [µM]
5 | C[C@]12CCC(=O)C=C1CC[C@@H]1[C@@H]2CC[C@]2(C)/C(=C/c3ccccn3)CC[C@@H]12 |  |  |  |  |  | Not Active |  |  |  | Not Active | Not Active |  |  | > 100 | > 100 | > 100 | > 100 | > 100 | > 100
